Data: publication PMC3244355 (Journal of the American Chemical Society, 2011)

How the values were obtained:
photophysical properties = type: physicochemical
Summary of the method: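 Samples are prepared at 20 μM. Dye–inhibitor conjugate spectra are recorded in 1% DMSO/PBS, pH 7.4, at 25 °C with excitation at 405 nm. Tabulated dye entries are excited at their λmax. Absorption maximum, molar absorptivity, emission maximum and fluorescence quantum yield are reported.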

solubility = type: physicochemical; details: variety of solvents
HeLa cells [1] = assay: toxicity / cell viability of dye-treated cells; type: cell-based, human; details: cells treated for up to 6 h with 100 μM dye
HeLa cells [2] = assay: membrane permeability and localization of free dyes, live-cell imaging; type: cell-based, human; details: living HeLa cells, 20 μM, 60 minutes, with AlexaFluor546-BSA endocytosis marker
Summary of the method: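 Live HeLa cells are incubated for 1 h in 20 μM test dye, with 100 μg/mL AlexaFluor546-labeled BSA as a fluid-phase endocytosis marker. Cells are washed free of dye and imaged live by epifluorescence microscopy using a custom filter set matched to 395/500 excitation/emission. Merged images are used to compare dye distribution with marker-containing endosomal vesicles.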

[3] = chemical stability in aqueous buffer solution; type: physicochemical; details: pH 4–9, several days at ambient temperature
Summary of the method: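 The test dye is held in aqueous buffer across pH 4–9 at ambient temperature for several days. Absorbance/emission properties are monitored, and the solution is checked for decomposition.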

HeLa cells [4] = assay: cell-based assay for bipolar spindle assembly / mitotic arrest; parameters: species or system human; details: 4 h; for spindle morphology: HeLa cells, fixed, anti-tubulin antibodies; for EC50: Homo sapiens, HeLa, read-out: EC50 for mitotic arrest in cell-based assay
Summary of the method: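 HeLa cells are incubated for 4 h with the test compound, alongside an untreated control. They are then fixed and probed with anti-tubulin antibodies, with DNA counterstained. Spindle organization (bipolar vs. monopolar spindle formation) is assessed by fluorescence microscopy.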

[5] = molecular target: T1, purified human KSP motor domain (Homo sapiens, UniProt P52732); assay: in vitro biochemical assay for microtubule-stimulated KSP ATPase activity
T1 sequence (P52732 18-359 limits assumed): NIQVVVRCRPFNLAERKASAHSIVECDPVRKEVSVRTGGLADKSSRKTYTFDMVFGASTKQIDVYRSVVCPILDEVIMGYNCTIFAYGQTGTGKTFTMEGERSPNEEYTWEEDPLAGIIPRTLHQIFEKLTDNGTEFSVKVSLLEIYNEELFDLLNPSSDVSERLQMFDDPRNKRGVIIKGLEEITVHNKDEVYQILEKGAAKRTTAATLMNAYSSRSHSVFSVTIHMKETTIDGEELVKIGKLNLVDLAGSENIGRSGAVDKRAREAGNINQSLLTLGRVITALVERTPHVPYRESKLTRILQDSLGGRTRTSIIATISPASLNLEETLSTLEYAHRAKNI

[6] = MeOH, 20 μM sample, excited at λmax
[7] = 1%DMSO/PBS pH 7.4, 20 μM sample
[8] = 1%DMSO/PBS pH 7.4, 20 μM sample, excited at λmax
[9] = Acetone, 20 μM sample, excited at λmax
[10] = CH2Cl2, 20 μM sample, excited at λmax
[11] = Toluene, 20 μM sample, excited at λmax
[12] = conjugates, 20 μM in 1% DMSO/PBS, pH 7.4 at 25 °C
[13] = conjugates, 20 μM in 1% DMSO/PBS, pH 7.4 at 25 °C, excited at 405 nm

## 6-Bromo-3,3-difluoro-2-(4-(thiophen-2-yl)benzylidene)-2,3-dihydro-[1,2,4,3]triazaborolo[4,5-a]pyridin-2-ium-3-uide [Compound 8]
Photophysical properties; MeOH, 20 μM sample
  Φf: 0.71
  ε: 26 600 M^−1cm^−1
  λmax: 490 nm
Photophysical properties; [6]
  λemi: 562 nm

## F[B-]1(F)N2C=CC=CC2=N[N+]1=Cc1ccc(-c2cccs2)cc1 [Compound 2, 3,3-Difluoro-2-(4-(thiophen-2-yl)benzylidene)-2,3-dihydro-[1,2,4,3]triazaborolo[4,5-a]pyridine-2-ium-3-uide]
Photophysical properties; MeOH, 20 μM sample
  Φf: 0.75
  ε: 28 800 M^−1cm^−1
  λmax: 472 nm
Photophysical properties; [6]
  λemi: 551 nm

## F[B-]1(F)N2C=C(Cl)C=CC2=N[N+]1=Cc1ccc(-c2cccs2)cc1 [Compound 4]
Photophysical properties; MeOH, 20 μM sample
  Φf: 0.69
  ε: 26 800 M^−1cm^−1
  λmax: 491 nm
Photophysical properties; [6]
  λemi: 563 nm

## F[B-]1(F)N2C=C(Br)C=CC2=N[N+]1=Cc1ccc(-c2cccs2)cc1 [Compound 6, 6-Bromo-3,3-difluoro-2-(4-(thiophen-2-yl)benzylidene)-2,3-dihydro-[1,2,4,3]triazaborolo[4,5-a]pyridin-2-ium-3-uide]
Photophysical properties; MeOH, 20 μM sample
  Φf: 0.95
  ε: 32 900 M^−1cm^−1
  λmax: 482 nm
Photophysical properties; [6]
  λemi: 562 nm

## F[B-]1(F)N2C=C(Br)C=CC2=N[N+]1=Cc1ccccc1 [Compound 10, 2-Benzylidene-6-bromo-3,3-difluoro-2,3-dihydro-[1,2,4,3]triazaborolo[4,5-a]pyridin-2-ium-3-uide]
Photophysical properties; MeOH, 20 μM sample
  Φf: 0.31
  ε: 22 600 M^−1cm^−1
  λmax: 471 nm
Photophysical properties; [6]
  λemi: 539 nm

## F[B-]1(F)N2C=C(n3cc(-c4ccccc4)nn3)C=CC2=N[N+]1=Cc1ccc(-c2cccs2)cc1 [Compound 12, 3,3-Difluoro-6-(4-phenyl-1H-1,2,3-triazol-1-yl)-2-(4-(thiophen-2-yl)benzylidene)-2,3-dihydro-[1,2,4,3]triazaborolo[4,5-a]pyridin-2-ium-3-uide]
Photophysical properties; MeOH, 20 μM sample
  Φf: 0.37
  ε: 33 800 M^−1cm^−1
  λmax: 491 nm
Photophysical properties; [6]
  λemi: 572 nm

## C#CC1=CN2C(=N[N+](=Cc3ccc(-c4cccs4)cc3)[B-]2(F)F)C=C1 [Compound 14, 6-Ethynyl-3,3-difluoro-2-(4-(thiophen-2-yl)benzylidene)-2,3-dihydro-[1,2,4,3]triazaborolo[4,5-a]pyridin-2-ium-3-uide]
Photophysical properties; MeOH, 20 μM sample
  Φf: 0.38
  ε: 36 700 M^−1cm^−1
  λmax: 481 nm
Photophysical properties; [6]
  λemi: 572 nm

## CC(C)=[N+]1N=C2C=CC(Br)=CN2[B-]1(F)F [Compound 16, 6-Bromo-3,3-difluoro-2-(propan-2-ylidene)-2,3-dihydro-[1,2,4,3]triazaborolo[4,5-a]pyridin-2-ium-3-uide]
solubility
  solubility in solvents: soluble in a variety of solvents
HeLa cells [1]
  toxicity / effects on cell viability: no toxicity
HeLa cells [2]
  cell membrane permeability: membrane permeable
Photophysical properties; [7]
  Φf: 0.17
  ε: 8 600 M^−1cm^−1
  λmax: 404 nm
Photophysical properties; [8]
  λemi: 491 nm
Photophysical properties; Acetone, 20 μM sample
  Φf: 0.17
  ε: 8 600 M^−1cm^−1
  λmax: 403 nm
Photophysical properties; [9]
  λemi: 504 nm
Photophysical properties; CH2Cl2, 20 μM sample
  Φf: 0.22
  ε: 9 300 M^−1cm^−1
  λmax: 408 nm
Photophysical properties; [10]
  λemi: 497 nm
Photophysical properties; MeOH, 20 μM sample
  Φf: 0.21
  ε: 8 500 M^−1cm^−1
  λmax: 403 nm
Photophysical properties; [6]
  λemi: 493 nm
Photophysical properties; Toluene, 20 μM sample
  Φf: 0.07
  ε: 9 800 M^−1cm^−1
  λmax: 406 nm
Photophysical properties; [11]
  λemi: 500 nm
[3]
  chemical stability in aqueous buffer solution: no decomposition in solution was evident

## CC(C)=[N+]1N=C2C=CC(I)=CN2[B-]1(F)F [Compound 18, 3,3-Difluoro-6-iodo-2-(propan-2-ylidene)-2,3-dihydro-[1,2,4,3]triazaborolo[4,5-a]pyridin-2-ium-3-uide]
solubility
  solubility in solvents: soluble in a variety of solvents
Photophysical properties; MeOH, 20 μM sample
  Φf: 0.20
  ε: 8 300 M^−1cm^−1
  λmax: 400 nm
Photophysical properties; [6]
  λemi: 496 nm

## COc1ccc(C(SC[C@H](N)C(=O)O)(c2ccccc2)c2ccccc2)cc1 [Compound 19, reference compound]
HeLa cells [4]
  spindle morphology: dose-dependent formation of monopolar spindles

## CO[B-]1(OC)N2C=C(Br)C=CC2=N[N+]1=C(C)C [Compound 21, 6-Bromo-3,3-dimethoxy-2-(propan-2-ylidene)-2,3-dihydro-[1,2,4,3]triazaborolo[4,5-a]pyridin-2-ium-3-uide]
solubility
  solubility in solvents: soluble in a variety of solvents
HeLa cells [1]
  toxicity / effects on cell viability: no toxicity
HeLa cells [2]
  cell membrane permeability: membrane permeable
Photophysical properties; [7]
  Φf: 0.16
  ε: 12 300 M^−1cm^−1
  λmax: 404 nm
Photophysical properties; [8]
  λemi: 492 nm
Photophysical properties; Acetone, 20 μM sample
  Φf: 0.23
  ε: 10 800 M^−1cm^−1
  λmax: 407 nm
Photophysical properties; [9]
  λemi: 504 nm
Photophysical properties; CH2Cl2, 20 μM sample
  Φf: 0.20
  ε: 11 200 M^−1cm^−1
  λmax: 406 nm
Photophysical properties; [10]
  λemi: 497 nm
Photophysical properties; MeOH, 20 μM sample
  Φf: 0.21
  ε: 12 000 M^−1cm^−1
  λmax: 403 nm
Photophysical properties; [6]
  λemi: 492 nm
Photophysical properties; Toluene, 20 μM sample
  Φf: 0.51
  ε: 10 600 M^−1cm^−1
  λmax: 410 nm
Photophysical properties; [11]
  λemi: 501 nm

## CO[B-]1(OC)N2C=C(I)C=CC2=N[N+]1=C(C)C [Compound 22, 6-Iodo-3,3-dimethoxy-2-(propan-2-ylidene)-2,3-dihydro[1,2,4,3]triazaborolo[4,5-a]pyridin-2-ium-3-uide]
solubility
  solubility in solvents: soluble in a variety of solvents
Photophysical properties; MeOH, 20 μM sample
  Φf: 0.21
  ε: 9 400 M^−1cm^−1
  λmax: 400 nm
Photophysical properties; [6]
  λemi: 476 nm

## COc1ccc(C(SCC(N)C(=O)NCCC#CC2=CN3C(=N[N+](=C(C)C)[B-]3(F)F)C=C2)(c2ccccc2)c2ccccc2)cc1 (stereo not drawn) [Compound 25, 6-(4-(2-Amino-3-((4-methoxyphenyl)diphenylmethylthio)propanamido)but-1-ynyl)-3,3-difluoro-2-(propan-2-ylidene)-2,3-dihydro-[1,2,4,3]triazaborolo[4,5-a]pyridin-2-ium-3-uide]
[5]
  IC50: 850 nM
HeLa cells [4]
  spindle morphology: dose-dependent formation of monopolar spindles
  EC50: 1130 nM
Photophysical properties; [12]
  ε: 9 900
  λmax: 400 nm
Photophysical properties; [13]
  Φf: 0.31
  λemi: 489 nm

## COc1ccc(C(SCC(N)C(=O)NCCC#CC2=CN3C(=N[N+](=C(C)C)[B-]3(OC)OC)C=C2)(c2ccccc2)c2ccccc2)cc1 (stereo not drawn) [Compound 26, 6-(4-(2-Amino-3-((4-methoxyphenyl)diphenylmethylthio)propanamido)-but-1-ynyl)-3,3-dimethoxy-2-(propan-2-ylidene)-2,3-dihydro-[1,2,4,3]triazaborolo[4,5-a]pyridin-2-ium-3-uide]
[5]
  IC50: 600 nM
HeLa cells [4]
  spindle morphology: dose-dependent formation of monopolar spindles
  EC50: 1030 nM
Photophysical properties; [12]
  ε: 12 900
  λmax: 400 nm
Photophysical properties; [13]
  Φf: 0.29
  λemi: 486 nm

## COc1ccc(C(SCC(N)C(=O)NCCOCCN)(c2ccccc2)c2ccccc2)cc1 (stereo not drawn) [Compound 27, 2-Amino-N-(2-(2-aminoethoxy)ethyl)-3-((4-methoxyphenyl)diphenylmethylthio)propanamide]
[5]
  IC50: 750 nM
HeLa cells [4]
  EC50: 580 nM
